According to ChEMBL document CHEMBL1156921, “Synthesis and anti-leishmanial activity of heterocyclic betulin derivatives” (Bioorg Med Chem, 2010):

What was measured:
Leishmania donovani [1] = experiment: Antiparasitic activity against Leishmania donovani MHOM/SD/1962/1S-Cl2d axenic amastigotes at 50 uM by alamar blue assay; type: functional
Leishmania donovani [2] = experiment: Antiparasitic activity against Leishmania donovani MHOM/SD/1962/1S-Cl2d amastigotes in human THP1 cells at 12.5 uM after 48 hrs by microplate reader; type: functional; details: THP-1, 48 h
[3] = Cytotoxicity against human THP1 cells at 25 uM after 48 hrs by alamar blue assay; type: cell-based; details: THP-1 cells, read-out: INH
Method in brief: (§1)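 THP-1 cells in complete RPMI-1640, 10% FCS, added to compounds in medium with DMSO, triplicate, 48 h at 37 °C, 5% CO2; alamarBlue added, 3 h further incubation, fluorescence ex 544/em 590 nm; % growth inhibition.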

[4] = Cytotoxicity against human THP1 cells at 50 uM after 48 hrs by alamar blue assay; type: cell-based; details: THP-1 cells, read-out: INH; method in brief: as §1
[5] = Cytotoxicity against human THP1 cells at 12.5 uM after 48 hrs by alamar blue assay; type: cell-based; details: THP-1 cells, read-out: INH; method in brief: as §1
Leishmania donovani [6] = experiment: Antiparasitic activity against Leishmania donovani MHOM/SD/1962/1S-Cl2d amastigotes in human THP1 cells at 25 uM after 48 hrs by microplate reader; type: functional; details: THP-1, 48 h
Leishmania donovani [7] = experiment: Antiparasitic activity against Leishmania donovani MHOM/SD/1962/1S-Cl2d amastigotes in human THP1 cells at 50 uM after 48 hrs by microplate reader; type: functional; details: THP-1, 48 h
Leishmania donovani [8] = experiment: Antiparasitic activity against Leishmania donovani MHOM/SD/1962/1S-Cl2d axenic amastigotes at 15 uM by alamar blue assay; type: functional
Leishmania donovani [9] = experiment: Antiparasitic activity against Leishmania donovani MHOM/SD/1962/1S-Cl2d axenic amastigotes at 1 uM by alamar blue assay; type: functional
[10] = Toxicity against peritoneal macrophages assessed as survival induces at 136 uM; type: cell-based, Peritoneal macrophage cell; details: read-out: Survival
Leishmania amazonensis [11] = experiment: Antiparasitic activity against Leishmania amazonensis assessed as survival index at 136 uM; type: functional
[12] = Toxicity against peritoneal macrophages assessed as survival induces at 68 uM; type: cell-based, Peritoneal macrophage cell; details: read-out: Survival
Leishmania amazonensis [13] = experiment: Antiparasitic activity against Leishmania amazonensis assessed as survival index at 68 uM; type: functional
Leishmania donovani [14] = experiment: Antileishmanial activity against Leishmania donovani promastigotes; type: functional, organism-based
Leishmania donovani [15] = experiment: Antileishmanial activity against Leishmania donovani amastigotes; type: functional, organism-based
Leishmania donovani [16] = experiment: Antileishmanial activity against Leishmania donovani infected golden hamster assessed as reduction of parasite burden at 10 mg/kg after 6 weeks; type: functional; design: scale not given: the % may be the effect or the level left

## CC(C)[C@@]12CC[C@]3(COC(=O)c4ccccc4)CC[C@]4(C)C(=C31)[C@H](C[C@@H]1[C@@]3(C)CC[C@H](OC(=O)c5ccccc5)C(C)(C)[C@@H]3CC[C@]14C)n1c(=O)n(-c3ccccc3)c(=O)n12
Leishmania donovani [1]
  inhibition at 50 µM: 0%

## CC(=O)OC[C@]12CC[C@]3(C(C)C)C1=C1[C@H](C[C@@H]4[C@@]5(C)CC[C@H](OC(C)=O)C(C)(C)[C@@H]5CC[C@@]4(C)[C@]1(C)CC2)n1c(=O)n(-c2cccc([N+](=O)[O-])c2)c(=O)n13
Leishmania donovani [1]
  inhibition at 50 µM: 30%

## CC(C)[C@@]12CC[C@]3(CO)CC[C@]4(C)C(=C31)[C@H](C[C@@H]1[C@@]3(C)CC[C@H](O)C(C)(C)[C@@H]3CC[C@]14C)n1c(=O)n(C)c(=O)n12
Leishmania donovani [1]
  inhibition at 50 µM: 50%

## CC(=O)OC[C@]12CC[C@]3(C(C)C)C1=C1[C@H](C[C@@H]4[C@@]5(C)CC[C@H](OC(C)=O)C(C)(C)[C@@H]5CC[C@@]4(C)[C@]1(C)CC2)n1c(=O)[nH]c(=O)n13
Leishmania donovani [2]
  inhibition at 12.5 µM: 4.8%
[3]
  cytotoxicity at 48 h, 25 µM: 2.4%
[4]
  cytotoxicity at 48 h, 50 µM: 97%
[5]
  cytotoxicity at 48 h, 12.5 µM: 0%
Leishmania donovani [6]
  inhibition at 25 µM: 55%
Leishmania donovani [1]
  inhibition at 50 µM: 88%

## CC(=O)OC[C@]12CC[C@]3(C(C)C)C1=C1[C@H](C[C@@H]4[C@@]5(C)CC[C@H](OC(C)=O)C(C)(C)[C@@H]5CC[C@@]4(C)[C@]1(C)CC2)n1c(=O)n(-c2ccc4c(c2)CCC4)c(=O)n13
Leishmania donovani [1]
  inhibition at 50 µM: 23%

## CC(=O)OC[C@]12CC[C@]3(C(C)C)C1=C1[C@H](C[C@@H]4[C@@]5(C)CC[C@H](OC(C)=O)C(C)(C)[C@@H]5CC[C@@]4(C)[C@]1(C)CC2)n1c(=O)n(C)c(=O)n13
Leishmania donovani [2]
  inhibition at 12.5 µM: 60%
[3]
  cytotoxicity at 48 h, 25 µM: 78%
[4]
  cytotoxicity at 48 h, 50 µM: 94%
[5]
  cytotoxicity at 48 h, 12.5 µM: 39%
Leishmania donovani [1]
  inhibition at 50 µM: 98%

## CC(C)[C@@]12CC[C@]3(COC(=O)C4CCCCC4)CC[C@]4(C)C(=C31)[C@H](C[C@@H]1[C@@]3(C)CC[C@H](OC(=O)C5CCCCC5)C(C)(C)[C@@H]3CC[C@]14C)n1c(=O)n(C(C)(C)C)c(=O)n12
Leishmania donovani [1]
  inhibition at 50 µM: 4.8%

## CC(=O)OC[C@]12CC[C@]3(C(C)C)C1=C1[C@H](C[C@@H]4[C@@]5(C)CC[C@H](OC(C)=O)C(C)(C)[C@@H]5CC[C@@]4(C)[C@]1(C)CC2)n1c(=O)n(Cc2ccccc2)c(=O)n13
Leishmania donovani [1]
  inhibition at 50 µM: 25%

## COc1cccc(-n2c(=O)n3n(c2=O)[C@]2(C(C)C)CC[C@]4(COC(C)=O)CC[C@]5(C)C(=C42)[C@@H]3C[C@@H]2[C@@]3(C)CC[C@H](OC(C)=O)C(C)(C)[C@@H]3CC[C@]25C)c1
Leishmania donovani [1]
  inhibition at 50 µM: 44%

## CC(=O)OC[C@]12CC[C@]3(C(C)C)C1=C1[C@H](C[C@@H]4[C@@]5(C)CC[C@H](OC(C)=O)C(C)(C)[C@@H]5CC[C@@]4(C)[C@]1(C)CC2)n1c(=O)n(-c2ccc(F)cc2)c(=O)n13
Leishmania donovani [1]
  inhibition at 50 µM: 48%

## CC(=O)OC[C@]12CC[C@]3(C(C)C)C1=C1[C@H](C[C@@H]4[C@@]5(C)CC[C@H](OC(C)=O)C(C)(C)[C@@H]5CC[C@@]4(C)[C@]1(C)CC2)n1c(=O)n(-c2ccc(Cl)cc2)c(=O)n13
Leishmania donovani [1]
  inhibition at 50 µM: 30%

## CC(=O)OC[C@]12CC[C@]3(C(C)C)C1=C1[C@H](C[C@@H]4[C@@]5(C)CC[C@H](OC(C)=O)C(C)(C)[C@@H]5CC[C@@]4(C)[C@]1(C)CC2)n1c(=O)n(-c2ccc(C(C)=O)cc2)c(=O)n13
Leishmania donovani [1]
  inhibition at 50 µM: 45%

## CC(=O)OC[C@]12CC[C@]3(C(C)C)C1=C1[C@H](C[C@@H]4[C@@]5(C)CC[C@H](OC(C)=O)C(C)(C)[C@@H]5CC[C@@]4(C)[C@]1(C)CC2)n1c(=O)n(-c2cccc4ccccc24)c(=O)n13
Leishmania donovani [1]
  inhibition at 50 µM: 58%

## CC(=O)OC[C@]12CC[C@]3(C(C)C)C1=C1[C@H](C[C@@H]4[C@@]5(C)CC[C@H](OC(C)=O)C(C)(C)[C@@H]5CC[C@@]4(C)[C@]1(C)CC2)n1c(=O)n(-c2ccccc2)c(=O)n13
Leishmania donovani [1]
  inhibition at 50 µM: 36%

## CC(C)[C@@]12CC[C@]3(CO)CC[C@]4(C)C(=C31)[C@H](C[C@@H]1[C@@]3(C)CC[C@H](O)C(C)(C)[C@@H]3CC[C@]14C)n1c(=O)n(-c3ccccc3)c(=O)n12
Leishmania donovani [1]
  inhibition at 50 µM: 48%

## CCCCn1c(=O)n2n(c1=O)[C@]1(C(C)C)CC[C@]3(COC(C)=O)CC[C@]4(C)C(=C31)[C@@H]2C[C@@H]1[C@@]2(C)CC[C@H](OC(C)=O)C(C)(C)[C@@H]2CC[C@]14C
Leishmania donovani [1]
  inhibition at 50 µM: 49%

## CCn1c(=O)n2n(c1=O)[C@]1(C(C)C)CC[C@]3(COC(C)=O)CC[C@]4(C)C(=C31)[C@@H]2C[C@@H]1[C@@]2(C)CC[C@H](OC(C)=O)C(C)(C)[C@@H]2CC[C@]14C
Leishmania donovani [2]
  inhibition at 12.5 µM: 0%
[3]
  cytotoxicity at 48 h, 25 µM: 13%
[4]
  cytotoxicity at 48 h, 50 µM: 48%
[5]
  cytotoxicity at 48 h, 12.5 µM: 8.5%
Leishmania donovani [6]
  inhibition at 25 µM: 53%
Leishmania donovani [1]
  inhibition at 50 µM: 88%

## CCC(=O)OC[C@]12CC[C@]3(C(C)C)C1=C1[C@H](C[C@@H]4[C@@]5(C)CC[C@H](OC(=O)CC)C(C)(C)[C@@H]5CC[C@@]4(C)[C@]1(C)CC2)n1c(=O)n(C)c(=O)n13
Leishmania donovani [2]
  inhibition at 12.5 µM: 18%
Leishmania donovani [7]
  inhibition at 50 µM: 83%
[3]
  cytotoxicity at 48 h, 25 µM: 15%
[4]
  cytotoxicity at 48 h, 50 µM: 16%
[5]
  cytotoxicity at 48 h, 12.5 µM: 5%
Leishmania donovani [6]
  inhibition at 25 µM: 55%
Leishmania donovani [1]
  inhibition at 50 µM: 93%

## CCCC(=O)OC[C@]12CC[C@]3(C(C)C)C1=C1[C@H](C[C@@H]4[C@@]5(C)CC[C@H](OC(=O)CCC)C(C)(C)[C@@H]5CC[C@@]4(C)[C@]1(C)CC2)n1c(=O)n(C)c(=O)n13
Leishmania donovani [8]
  inhibition at 15 µM: 26%

## CC(C)[C@@]12CC[C@]3(COC(=O)C4CCCCC4)CC[C@]4(C)C(=C31)[C@H](C[C@@H]1[C@@]3(C)CC[C@H](OC(=O)C5CCCCC5)C(C)(C)[C@@H]3CC[C@]14C)n1c(=O)n(C)c(=O)n12
Leishmania donovani [1]
  inhibition at 50 µM: 5.5%

## CC(C)[C@@]12CC[C@]3(COC(=O)c4ccccc4)CC[C@]4(C)C(=C31)[C@H](C[C@@H]1[C@@]3(C)CC[C@H](OC(=O)c5ccccc5)C(C)(C)[C@@H]3CC[C@]14C)n1c(=O)n(C)c(=O)n12
Leishmania donovani [1]
  inhibition at 50 µM: 0%

## CC(C)C(=O)OC[C@]12CC[C@]3(C(C)C)C1=C1[C@H](C[C@@H]4[C@@]5(C)CC[C@H](OC(=O)C(C)C)C(C)(C)[C@@H]5CC[C@@]4(C)[C@]1(C)CC2)n1c(=O)n(C)c(=O)n13
Leishmania donovani [8]
  inhibition at 15 µM: 19%

## C[C@@H]1[C@H](O)[C@@H](C)/C=C/C=C/C=C/C=C/C=C/C=C/C=C/[C@H](O[C@@H]2O[C@H](C)[C@@H](O)[C@H](N)[C@@H]2O)C[C@@H]2O[C@](O)(C[C@@H](O)C[C@@H](O)[C@H](O)CC[C@@H](O)C[C@@H](O)CC(=O)O[C@H]1C)C[C@H](O)[C@H]2C(=O)O [AMPHOTERICIN B]
Leishmania donovani [9]
  inhibition at 1 µM: > 90%

## C=C(C)[C@@H]1CC[C@]2(C=O)CC[C@]3(C)[C@H](CC[C@@H]4[C@@]5(C)CC[C@H](O)C(C)(C)[C@@H]5CC[C@]43C)[C@@H]12 [BETULINALDEHYDE]
[10]
  viability at 136 µM: 70%
Leishmania amazonensis [11]
  survival at 136 µM: 12%
[12]
  viability at 68 µM: 80%
Leishmania amazonensis [13]
  survival at 68 µM: 42%

## C=C(C)[C@@H]1CC[C@]2(C(=O)O)CC[C@]3(C)[C@H](CC[C@@H]4[C@@]5(C)CC[C@H](O)C(C)(C)[C@@H]5CC[C@]43C)[C@@H]12 [BETULINIC ACID]
Leishmania donovani [14]
  IC50: 2.6 µM
Leishmania donovani [15]
  IC50: 4.1 µM
Leishmania donovani [16]
  Activity: 92%
